Experimental data from ChEMBL document CHEMBL2146441, “2,6-Disubstituted imidazo[2,1-b][1,3,4]thiadiazoles: search for anticancer agents” (2012).

How the values were obtained:
Format in all cases: functional
[1] = tested on: SK-MEL-5; experiment: Growth inhibition of human SK-MEL-5 cells at 10^-6 M after 48 hrs by SRB assay; design: scale not given: the % may be the effect or the level left
[2] = tested on: SK-MEL-5; experiment: Growth inhibition of human SK-MEL-5 cells at 10^-8 M after 48 hrs by SRB assay; design: scale not given: the % may be the effect or the level left
[3] = tested on: NCI-H23; experiment: Growth inhibition of human NCI-H23 cells at 10^-5 M after 48 hrs by SRB assay; design: scale not given: the % may be the effect or the level left
[4] = tested on: NCI-H23; experiment: Growth inhibition of human NCI-H23 cells at 10^-6 M after 48 hrs by SRB assay; design: scale not given: the % may be the effect or the level left
[5] = tested on: NCI-H23; experiment: Growth inhibition of human NCI-H23 cells at 10^-7 M after 48 hrs by SRB assay; design: scale not given: the % may be the effect or the level left
[6] = tested on: NCI-H23; experiment: Growth inhibition of human NCI-H23 cells at 10^-4 M after 48 hrs by SRB assay; design: scale not given: the % may be the effect or the level left
[7] = tested on: OVCAR-4; experiment: Cytotoxicity against human OVCAR4 cells assessed as cell growth at 10^-6 M after 48 hrs by SRB assay; settings: OVCAR-4, 48 h, read-out: Activity
[8] = tested on: NCI-H226; experiment: Cytotoxicity against human NCI-H226 cells assessed as cell growth at 10^-4 M after 48 hrs by SRB assay; settings: NCI-H226, 48 h, read-out: Activity
[9] = Cytotoxicity against human NCI-ADR-RES cells assessed as cell growth at 10^-4 M after 48 hrs by SRB assay; settings: read-out: Activity
[10] = tested on: HOP-92; experiment: Cytotoxicity against human HOP92 cells assessed as cell growth at 10^-4 M after 48 hrs by SRB assay; settings: HOP-92, 48 h, read-out: Activity
Outline: (§1)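 NCI-60 five-dose screen. Cells were grown in RPMI 1640 with 5% FBS and seeded at 5000–40,000 cells/well according to doubling time. They were pre-incubated 24 h at 37 °C in 5% CO₂, and time-zero (Tz) plates were TCA-fixed at drug addition. Five 10-fold dilutions of DMSO stock were applied for 48 h. Read-out was SRB staining, 515 nm absorbance, with percent growth calculated versus Tz and untreated control.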

[11] = tested on: SK-MEL-5; experiment: Growth inhibition of human SK-MEL-5 cells at 10^-7 M after 48 hrs by SRB assay; design: scale not given: the % may be the effect or the level left
[12] = tested on: A549; experiment: Growth inhibition of human A549 cells after 48 hrs by SRB assay; settings: A549, 48 h; for CC50: read-out: LC50 (the source's name)
Outline: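 Same 48 h NCI-60 five-dose SRB protocol. Adherent lines were fixed with cold TCA at 10% final; suspension lines such as CCRF-CEM were fixed with 16% final TCA. Stain was 0.4% SRB in 1% acetic acid for 10 min, solubilized in 10 mM Tris base and read at 515 nm. GI50 came from log concentration–growth curves, solving [(Ti−Tz)/(C−Tz)]×100 = 50.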

[13] = tested on: U-251; experiment: Cytotoxicity against human U251 cells assessed as cell growth at 10^-7 M after 48 hrs by SRB assay; settings: U-251, 48 h, read-out: Activity
[14] = tested on: U-251; experiment: Cytotoxicity against human U251 cells assessed as cell growth at 10^-6 M after 48 hrs by SRB assay; settings: U-251, 48 h, read-out: Activity
[15] = tested on: NCI-H23; experiment: Growth inhibition of human NCI-H23 cells after 48 hrs by SRB assay; settings: NCI-H23, 48 h
Outline: (§2)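 Adherent NCI-60 lines grown in RPMI 1640 with 5% FBS, seeded at 5000–40,000 cells/well, and preincubated 24 h at 37 °C, 5% CO2. Compound, stocked in DMSO, given either once at 10^-5 M or at five 10-fold dilutions for 48 h. Cells fixed with cold TCA (final 10%), stained with 0.4% SRB, and read at 515 nm. GI50 taken as 50% reduction in net protein increase versus time-zero and control plates.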

[16] = tested on: NCI-H23; experiment: Growth inhibition of human NCI-H23 cells at 10^-8 M after 48 hrs by SRB assay; design: scale not given: the % may be the effect or the level left
[17] = tested on: KM12; experiment: Cytotoxicity against human KM12 cells assessed as cell growth at 10^-8 M after 48 hrs by SRB assay; settings: KM12, 48 h, read-out: Activity
[18] = tested on: OVCAR-8; experiment: Cytotoxicity against human OVCAR8 cells assessed as cell growth at 10^-4 M after 48 hrs by SRB assay; settings: OVCAR-8, 48 h, read-out: Activity
[19] = tested on: MDA-MB-435; experiment: Cytotoxicity against human MDA-MB-435 cells assessed as cell growth at 10^-8 M after 48 hrs by SRB assay; settings: MDA-MB-435, 48 h, read-out: Activity
[20] = tested on: SK-MEL-5; experiment: Growth inhibition of human SK-MEL-5 cells at 10^-5 M after 48 hrs by SRB assay; design: scale not given: the % may be the effect or the level left
[21] = tested on: A549; experiment: Cytotoxicity against human A549 cells assessed as cell growth at 10^-4 M after 48 hrs by SRB assay; settings: A549, 48 h, read-out: Activity
[22] = tested on: HOP-62; experiment: Growth inhibition of human HOP62 cells after 48 hrs by SRB assay; settings: HOP-62, 48 h; outline: as §2
[23] = tested on: TK-10; experiment: Cytotoxicity against human TK10 cells assessed as cell growth at 10^-6 M after 48 hrs by SRB assay; settings: TK-10, 48 h, read-out: Activity
[24] = tested on: SN12C; experiment: Growth inhibition of human SN12C cells after 48 hrs by SRB assay; settings: for CC50: read-out: LC50 (the source's name); outline: as §2
[25] = tested on: Malme-3M; experiment: Cytotoxicity against human MALME-3M cells assessed as cell growth at 10^-7 M after 48 hrs by SRB assay; settings: read-out: Activity
[26] = tested on: SK-MEL-5; experiment: Growth inhibition of human SK-MEL-5 cells after 48 hrs by SRB assay; settings: SK-MEL-5, 48 h, read-out: LC50 (the source's name); outline: as §2
[27] = tested on: SK-MEL-5; experiment: Growth inhibition of human SK-MEL-5 cells at 10^-4 M after 48 hrs by SRB assay; design: scale not given: the % may be the effect or the level left
[28] = tested on: HL-60; experiment: Cytotoxicity against human HL60 cells assessed as cell growth at 10^-6 M after 48 hrs by SRB assay; settings: HL-60, 48 h, read-out: Activity; outline: as §1
[29] = tested on: HOP-92; experiment: Cytotoxicity against human HOP92 cells assessed as cell growth at 10^-6 M after 48 hrs by SRB assay; settings: HOP-92, 48 h, read-out: Activity
[30] = tested on: UO-31; experiment: Cytotoxicity against human UO31 cells assessed as cell growth at 10^-5 M after 48 hrs by SRB assay; settings: UO-31, 48 h, read-out: Activity

COc1ccc(-c2nn3cc(-c4cccc(N)c4)nc3s2)cc1
Activity [1]: 75% | Activity [2]: 91% | Activity [3]: 35% | Activity [4]: 84% | Activity [5]: 89% | Activity [6]: 2% | growth at 1 µM [7]: 60% | growth at 100 µM [8]: -61% | growth at 100 µM [9]: -11% | growth at 100 µM [10]: -52% | Activity [11]: 91% | GI50 [12]: 5.84 µM | TGI [12]: 27.5 µM | CC50 [12]: > 100 µM | growth at 0.1 µM [13]: 106% | growth at 1 µM [14]: 95% | GI50 [15]: 4.9 µM | TGI [15]: > 100 µM | CC50 ([15]; read-out: LC50 (the source's name)): > 100 µM | Activity [16]: 92% | growth at 0.01 µM [17]: 98% | growth at 100 µM [18]: -54% | growth at 0.01 µM [19]: 95% | Activity [20]: 1% | growth at 100 µM [21]: -46% | GI50 [22]: 3.12 µM | LC50 (concentration killing 50% of cells) [22]: 87.6 µM | TGI [22]: 16.6 µM | growth at 1 µM [23]: 118% | GI50 [24]: 4.18 µM | TGI [24]: > 100 µM | CC50 [24]: > 100 µM | growth at 0.1 µM [25]: 97% | CC50 [26]: 3.32 µM | Activity [27]: -96% | growth at 1 µM [28]: 60%

COc1ccc(-c2nn3cc(-c4ccc(O)cc4O)nc3s2)cc1
growth at 1 µM [29]: 25% | growth at 1 µM [7]: 68% | growth at 100 µM [8]: -19% | growth at 100 µM [10]: -21% | growth at 10 µM [30]: -46% | GI50 [12]: 2.69 µM | TGI [12]: > 100 µM | CC50 [12]: > 100 µM | growth at 0.1 µM [13]: 92% | growth at 1 µM [14]: 77% | growth at 0.01 µM [17]: 98% | growth at 100 µM [18]: -8% | growth at 0.01 µM [19]: 97% | GI50 [22]: 1.88 µM | LC50 (concentration killing 50% of cells) [22]: > 100 µM | TGI [22]: 5.17 µM | growth at 1 µM [23]: 101% | GI50 [24]: 2.58 µM | TGI [24]: > 100 µM | CC50 [24]: > 100 µM | growth at 0.1 µM [25]: 90% | growth at 1 µM [28]: 74%
